From ChEMBL document CHEMBL5712080, “PRMT5 promotes cell proliferation by inhibiting BTG2 expression via the ERK signaling pathway in hepatocellular carcinoma” (Cancer Med, 2018)
Activity calls are given as the source filed them. The calls are words filed in the database; no cut-off is given here.

How the values were obtained:
Huh-7 [1] = assay: Upregulation of BTG2 protein in PRMT5 knockdown human Huh-7 cells at 20 microM for 24 hrs by Western blot analysis; assay type: functional, cell-based
Summary of the method: (§1)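 Huh7 or SK-Hep1 cells stably carrying lentiviral shRNA against PRMT5, selected 2 weeks in puromycin (final 1 μg/mL), grown in DMEM/10% FBS at 37°C, 5% CO2. Cells pretreated 24 h with 20 μM PD184352 (ERK phosphorylation inhibitor). RIPA lysates run on 8–12% SDS-PAGE, PVDF, 5% milk block, primary antibody overnight at 4°C, HRP secondary, chemiluminescent detection. Histone 3 was the nuclear loading control.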

SK-HEP1 [2] = assay: Upregulation of BTG2 protein in PRMT5 knockdown human SK-HEP1 cells at 20 microM for 24 hrs by Western blot analysis; assay type: functional, cell-based; summary of the method: as §1
Huh-7 [3] = assay: Reversal of H4R3me2s level in human Huh-7 cells at 500 nM for 4 days in presence of PD184352 by Western blotting analysis; assay type: functional, cell-based; conditions: time 4.0 day
[4] = target: Protein arginine N-methyltransferase 5 (Homo sapiens) (UniProt O14744); assay: Inhibition of PRMT5 in human Huh-7 cells assessed as H4R3me2s protein level at 500 nM for 4 days by Western blot analysis; assay type: cell-based; conditions: time 4.0 day
Huh-7 [5] = assay: Reversal of ERK phosphorylation level in human Huh-7 cells at 500 nM for 4 days in presence of PD184352 by Western blotting analysis; assay type: functional, cell-based; conditions: time 4.0 day
[6] = target: Protein arginine N-methyltransferase 5 (Homo sapiens) (UniProt O14744); assay: Inhibition of PRMT5 in human Huh-7 cells assessed as upregulation of ERK phosphorylation level at 500 nM for 4 days by Western blot analysis; assay type: cell-based; conditions: time 4.0 day
[7] = target: Protein arginine N-methyltransferase 5 (Homo sapiens) (UniProt O14744); assay: Inhibition of PRMT5 in human SK-HEP1 cells assessed as upregulation of BTG2 protein level at 500 nM for 4 days by Western blot analysis; assay type: cell-based; conditions: time 4.0 day
[8] = target: Protein arginine N-methyltransferase 5 (Homo sapiens) (UniProt O14744); assay: Inhibition of PRMT5 in human SK-HEP1 cells assessed as H4R3me2s protein level at 500 nM for 4 days by Western blot analysis; assay type: cell-based; conditions: time 4.0 day
[9] = target: Protein arginine N-methyltransferase 5 (Homo sapiens) (UniProt O14744); assay: Inhibition of PRMT5 in human Huh-7 cells assessed as upregulation of BTG2 protein level at 500 nM for 4 days by Western blot analysis; assay type: cell-based; conditions: time 4.0 day
SK-HEP1 [10] = assay: Reversal of ERK phosphorylation level in human SK-HEP1 cells at 500 nM for 4 days in presence of PD184352 by Western blotting analysis; assay type: functional, cell-based; conditions: time 4.0 day
SK-HEP1 [11] = assay: Reversal of H4R3me2s level in human SK-HEP1 cells at 500 nM for 4 days in presence of PD184352 by Western blotting analysis; assay type: functional, cell-based; conditions: time 4.0 day
SK-HEP1 [12] = assay: Reversal of BTG2 protein level in human SK-HEP1 cells at 500 nM for 4 days in presence of PD184352 by Western blotting analysis; assay type: functional, cell-based; conditions: time 4.0 day
[13] = target: Protein arginine N-methyltransferase 5 (Homo sapiens) (UniProt O14744); assay: Inhibition of PRMT5 in human SK-HEP1 cells assessed as upregulation of ERK phosphorylation level at 500 nM for 4 days by Western blot analysis; assay type: cell-based; conditions: time 4.0 day
Huh-7 [14] = assay: Reversal of BTG2 protein level in human Huh-7 cells at 500 nM for 4 days in presence of PD184352 by Western blotting analysis; assay type: functional, cell-based; conditions: time 4.0 day

Sequence of Protein arginine N-methyltransferase 5 (Homo sapiens) (O14744 whole entry): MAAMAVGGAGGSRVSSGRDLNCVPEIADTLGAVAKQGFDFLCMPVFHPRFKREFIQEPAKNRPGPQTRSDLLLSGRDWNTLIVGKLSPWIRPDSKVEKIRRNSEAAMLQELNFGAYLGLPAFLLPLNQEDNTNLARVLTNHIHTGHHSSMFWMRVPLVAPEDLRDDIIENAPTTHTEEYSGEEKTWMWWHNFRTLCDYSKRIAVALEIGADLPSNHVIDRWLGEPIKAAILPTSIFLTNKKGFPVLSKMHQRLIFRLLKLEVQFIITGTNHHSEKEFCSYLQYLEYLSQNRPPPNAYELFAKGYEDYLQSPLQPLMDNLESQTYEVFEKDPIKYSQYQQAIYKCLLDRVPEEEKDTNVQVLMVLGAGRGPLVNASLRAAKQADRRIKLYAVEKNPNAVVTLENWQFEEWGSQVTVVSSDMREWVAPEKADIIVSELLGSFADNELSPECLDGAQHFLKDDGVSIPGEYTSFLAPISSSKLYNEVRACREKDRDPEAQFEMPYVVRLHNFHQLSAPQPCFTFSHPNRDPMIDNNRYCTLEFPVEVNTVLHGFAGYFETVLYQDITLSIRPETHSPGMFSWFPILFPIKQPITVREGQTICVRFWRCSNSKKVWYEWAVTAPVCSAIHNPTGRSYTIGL

Row | inhibition [4] | inhibition [6] | inhibition [7] | inhibition [8] | inhibition [9] | inhibition [13] | SMILES | Activity (Huh-7 [1]) | Activity (SK-HEP1 [2]) | Activity (Huh-7 [3]) | Activity (Huh-7 [5]) | Activity (SK-HEP1 [10]) | Activity (SK-HEP1 [11]) | Activity (SK-HEP1 [12]) | Activity (Huh-7 [14])
1 |  |  |  |  |  |  | O=C(NOCC1CC1)c1ccc(F)c(F)c1Nc1ccc(I)cc1Cl | Active | Active |  |  |  |  |  | 
2 | Active | Active | Active | Active | Active | Active | O=C(NC[C@H](O)CN1CCc2ccccc2C1)c1ccnc(NC2CCC2)c1 |  |  | Active | Active | Active | Active | Active | Active
